Data taken from ChEMBL document CHEMBL1146929, “Biological evaluation of a multi-targeted small molecule inhibitor of tumor-induced angiogenesis” (Bioorg Med Chem Lett, 2006).

Key:
[1] = Volume of distribution in Wistar rat at 5 mg/kg, iv; format: ADME, organism-based; set-up: dose 5 mg/kg, route intravenous; details: in vivo, read-out: Vdss
Procedure, shortened: (§1)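 Single doses given iv and orally. Mice (athymic nude) received 10 mg/kg iv, with bleeds at 1, 5, 15, 30 min and 1-24 h, and 50 or 200 mg/kg po, with bleeds at 5 min-24 h. Wistar rats received 5 mg/kg iv through a femoral arterial catheter, with jugular bleeds to 24 h, and 50 or 200 mg/kg po, with bleeds to 48 h. The iv vehicle was 2% DMA/10% PEG400/88% of 40% HPBCD and the oral vehicle 2% Klucel LF/0.1% Tween 80. EDTA plasma was assayed by LC-MS/MS against a calibration of 1-2000 ng/mL.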

[2] = Half life in Wistar rat at 5 mg/kg, iv; format: ADME, organism-based; set-up: dose 5 mg/kg, route intravenous; details: in vivo; procedure, shortened: as §1
[3] = system: HUVEC; experiment: Inhibitory activity against VEGF-induced proliferation of HUVEC cells; format: functional, cell-based; details: Homo sapiens
Procedure, shortened: (§2)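 HUVECs were grown to subconfluence, serum-starved for 24 h, then given compound for 2 h before stimulation with 20 ng/mL VEGF or 5 ng/mL bFGF. BrdU label was added after 20 h with compound. Incorporation was read 4 h later with a peroxidase anti-BrdU antibody and colorimetric detection. IC50 came from a single experiment in duplicate.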

[4] = molecular target: RAC-alpha serine/threonine-protein kinase (Homo sapiens, UniProt P31749); experiment: Inhibitory activity against AKT
Procedure, shortened: (§3)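 IMAP fluorescence-polarization kinase assay: phosphorylated fluorescent peptide substrate binds immobilized metal beads, giving a measure of kinase activity. Reactions were run with ATP at three times the Km of each kinase.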

[5] = system: Mus musculus; experiment: Inhibition of tumor growth in nude mice implanted with H460a cells at 100 mg/kg, po after 28 days; format: functional; details: 672 h
[6] = Clearance in nude mice at 10 mg/kg, iv; format: ADME, organism-based; set-up: dose 10 mg/kg, route intravenous; details: mouse, in vivo; procedure, shortened: as §1
[7] = AUC in Wistar rat at 200 mg/kg, po; format: ADME, organism-based; set-up: dose 200 mg/kg, route oral; details: plasma; procedure, shortened: as §1
[8] = system: Mus musculus; experiment: Inhibition of tumor growth in nude mice implanted with H460a cells at 50 mg/kg, po after 28 days; format: functional; details: 672 h
[9] = Cmax in nude mice at 200 mg/kg, po; format: ADME, organism-based; set-up: dose 200 mg/kg, route oral; details: mouse, in vivo; procedure, shortened: as §1
[10] = Clearance in Wistar rat at 5 mg/kg, iv; format: ADME, organism-based; set-up: dose 5 mg/kg, route intravenous; details: in vivo; procedure, shortened: as §1
[11] = Half life in nude mice at 200 mg/kg, po; format: ADME, organism-based; set-up: dose 200 mg/kg, route oral; details: mouse, in vivo; procedure, shortened: as §1
[12] = Volume of distribution in nude mice at 10 mg/kg, iv; format: ADME, organism-based; set-up: dose 10 mg/kg, route intravenous; details: mouse, in vivo, read-out: Vdss; procedure, shortened: as §1
[13] = system: Mus musculus; experiment: Inhibition of VEGF-induced corneal angiogenesis in C57/BL6 mice at 200 mg/kg, po after 7 days; format: functional; details: C57/BL6, Cornea, 168 h
Procedure, shortened: (§4)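 VEGF-containing pellets were implanted in the cornea of C57/BL6 mice. Cohorts were dosed orally bid at 12.5, 50 or 200 mg/kg for 7 days, after which the area of corneal angiogenesis (mm2) was quantified against vehicle. Body weight was monitored throughout.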

[14] = system: HUVEC; experiment: Inhibitory activity against bFGF-induced proliferation of HUVEC cells; format: functional, cell-based; details: Homo sapiens; procedure, shortened: as §2
[15] = system: Mus musculus; experiment: Inhibition of VEGF-induced corneal angiogenesis in C57/BL6 mice at 50 mg/kg, po after 7 days; format: functional; details: C57/BL6, Cornea, 168 h; procedure, shortened: as §4
[16] = molecular target: Protein kinase C delta type (Homo sapiens, UniProt Q05655); experiment: Inhibitory activity against PKC delta; procedure, shortened: as §3
[17] = molecular target: Vascular endothelial growth factor receptor 2 (Homo sapiens, UniProt P35968); experiment: Inhibitory activity against recombinant human KDR
[18] = molecular target: Protein kinase C alpha type (Homo sapiens, UniProt P17252); experiment: Inhibitory activity against PKC alpha
Procedure, shortened: (§5)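 IMAP homogeneous fluorescence-polarisation kinase assay: phosphorylated fluorescent peptide substrate binds immobilised metal beads, read as kinase activity. Reactions run at ATP three times the Km for each enzyme.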

[19] = molecular target: T1, Serine/threonine-protein kinase Sgk1 (Homo sapiens, UniProt O00141); experiment: Inhibitory activity against SGK; procedure, shortened: as §3
T1 sequence (O00141 whole entry): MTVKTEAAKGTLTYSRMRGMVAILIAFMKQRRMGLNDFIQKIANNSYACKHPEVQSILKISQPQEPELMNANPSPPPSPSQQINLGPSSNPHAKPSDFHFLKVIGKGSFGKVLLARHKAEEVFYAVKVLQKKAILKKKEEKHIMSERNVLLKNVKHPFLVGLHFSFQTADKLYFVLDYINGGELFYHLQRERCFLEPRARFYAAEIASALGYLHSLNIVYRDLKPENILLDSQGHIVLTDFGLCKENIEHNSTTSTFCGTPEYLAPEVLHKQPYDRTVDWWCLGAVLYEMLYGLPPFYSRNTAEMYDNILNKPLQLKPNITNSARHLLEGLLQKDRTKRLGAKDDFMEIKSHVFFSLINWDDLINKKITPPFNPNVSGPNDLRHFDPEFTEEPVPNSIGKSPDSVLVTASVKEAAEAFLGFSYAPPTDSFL

[20] = Half life in Wistar rat at 200 mg/kg, po; format: ADME, organism-based; set-up: dose 200 mg/kg, route oral; details: in vivo; procedure, shortened: as §1
[21] = system: Mus musculus; experiment: Inhibition of tumor growth in nude mice implanted with H460a cells at 200 mg/kg, po after 28 days; format: functional; details: 672 h
[22] = system: HCT-116; experiment: Antiproliferative activity against HCT116 by MTT assay; format: functional, cell-based; details: Homo sapiens
Procedure, shortened: (§6)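 Exponentially growing HCT116 or H460a tumor cells were plated and held overnight at 37 C before compound was added. Proliferation was read as MTT formazan formation during a 2.5 h incubation 6 days after plating. IC50 came from a single experiment run in duplicate.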

[23] = Half life in nude mice at 50 mg/kg, po; format: ADME, organism-based; set-up: dose 50 mg/kg, route oral; details: mouse, in vivo; procedure, shortened: as §1
[24] = AUC in nude mice at 10 mg/kg, iv; format: ADME, organism-based; set-up: dose 10 mg/kg, route intravenous; details: mouse, plasma; procedure, shortened: as §1
[25] = molecular target: Platelet-derived growth factor receptor (Homo sapiens, UniProt P09619+P16234); experiment: Inhibitory activity against recombinant human PDGFR; format: protein-complex assay
[26] = Cmax in Wistar rat at 50 mg/kg, po; format: ADME, organism-based; set-up: dose 50 mg/kg, route oral; details: in vivo; procedure, shortened: as §1
[27] = AUC in Wistar rat at 5 mg/kg, iv; format: ADME, organism-based; set-up: dose 5 mg/kg, route intravenous; details: plasma; procedure, shortened: as §1
[28] = Half life in Wistar rat at 50 mg/kg, po; format: ADME, organism-based; set-up: dose 50 mg/kg, route oral; details: in vivo; procedure, shortened: as §1
[29] = molecular target: cAMP-dependent protein kinase (PKA) (Homo sapiens, UniProt P22694+P17612+P22612); experiment: Inhibitory activity against PKA; format: protein assay; procedure, shortened: as §3
[30] = Cmax in Wistar rat at 200 mg/kg, po; format: ADME, organism-based; set-up: dose 200 mg/kg, route oral; details: in vivo; procedure, shortened: as §1
[31] = AUC in Wistar rat at 50 mg/kg, po; format: ADME, organism-based; set-up: dose 50 mg/kg, route oral; details: plasma; procedure, shortened: as §1
[32] = Half life in nude mice at 10 mg/kg, iv; format: ADME, organism-based; set-up: dose 10 mg/kg, route intravenous; details: mouse, in vivo; procedure, shortened: as §1
[33] = Cmax in nude mice at 50 mg/kg, po; format: ADME, organism-based; set-up: dose 50 mg/kg, route oral; details: mouse, in vivo; procedure, shortened: as §1
[34] = system: NCI-H460; experiment: Antiproliferative activity against H460a by MTT assay; format: functional, cell-based; details: Homo sapiens; procedure, shortened: as §6
[35] = molecular target: T2, Ephrin type-B receptor 3 (Homo sapiens, UniProt P54753); experiment: Inhibitory activity against EphB3; procedure, shortened: as §3
T2 sequence (P54753 whole entry): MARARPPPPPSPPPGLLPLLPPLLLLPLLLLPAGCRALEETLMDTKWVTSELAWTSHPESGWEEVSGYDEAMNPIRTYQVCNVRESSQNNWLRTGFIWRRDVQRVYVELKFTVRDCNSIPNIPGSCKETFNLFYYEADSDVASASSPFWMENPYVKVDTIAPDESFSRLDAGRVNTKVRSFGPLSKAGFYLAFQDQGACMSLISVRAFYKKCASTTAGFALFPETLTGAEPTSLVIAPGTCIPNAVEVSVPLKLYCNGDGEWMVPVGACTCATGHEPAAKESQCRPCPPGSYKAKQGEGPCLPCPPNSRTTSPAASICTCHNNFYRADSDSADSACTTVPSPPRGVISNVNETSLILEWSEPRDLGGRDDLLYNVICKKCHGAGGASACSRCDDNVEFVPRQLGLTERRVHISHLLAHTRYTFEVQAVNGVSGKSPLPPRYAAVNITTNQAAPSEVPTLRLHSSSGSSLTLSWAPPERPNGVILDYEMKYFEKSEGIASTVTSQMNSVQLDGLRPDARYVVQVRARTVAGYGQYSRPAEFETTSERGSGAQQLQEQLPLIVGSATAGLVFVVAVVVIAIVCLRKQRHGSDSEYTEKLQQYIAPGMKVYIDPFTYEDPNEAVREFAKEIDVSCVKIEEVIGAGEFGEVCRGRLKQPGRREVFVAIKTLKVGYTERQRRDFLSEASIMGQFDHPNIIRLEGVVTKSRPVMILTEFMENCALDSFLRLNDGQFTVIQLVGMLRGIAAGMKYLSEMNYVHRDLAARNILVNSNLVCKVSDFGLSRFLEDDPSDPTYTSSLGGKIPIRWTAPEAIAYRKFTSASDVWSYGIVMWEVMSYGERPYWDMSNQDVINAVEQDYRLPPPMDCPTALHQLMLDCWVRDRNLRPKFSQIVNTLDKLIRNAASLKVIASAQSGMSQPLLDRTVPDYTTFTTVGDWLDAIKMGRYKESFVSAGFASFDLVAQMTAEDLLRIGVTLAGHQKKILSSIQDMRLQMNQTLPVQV

[36] = molecular target: Cyclin-dependent kinase 1/cyclin B (Homo sapiens, UniProt P06493); experiment: Inhibition of CDK1/cyclinB; format: protein-complex assay; procedure, shortened: as §3
[37] = AUC in nude mice at 200 mg/kg, po; format: ADME, organism-based; set-up: dose 200 mg/kg, route oral; details: mouse, plasma; procedure, shortened: as §1
[38] = AUC in nude mice at 50 mg/kg, po; format: ADME, organism-based; set-up: dose 50 mg/kg, route oral; details: mouse, plasma; procedure, shortened: as §1
[39] = molecular target: Mitogen-activated protein kinase 1 (Homo sapiens, UniProt P28482); experiment: Inhibitory activity against Erk2; procedure, shortened: as §5
Mitogen-activated protein kinase 1, sequence (P28482 whole entry): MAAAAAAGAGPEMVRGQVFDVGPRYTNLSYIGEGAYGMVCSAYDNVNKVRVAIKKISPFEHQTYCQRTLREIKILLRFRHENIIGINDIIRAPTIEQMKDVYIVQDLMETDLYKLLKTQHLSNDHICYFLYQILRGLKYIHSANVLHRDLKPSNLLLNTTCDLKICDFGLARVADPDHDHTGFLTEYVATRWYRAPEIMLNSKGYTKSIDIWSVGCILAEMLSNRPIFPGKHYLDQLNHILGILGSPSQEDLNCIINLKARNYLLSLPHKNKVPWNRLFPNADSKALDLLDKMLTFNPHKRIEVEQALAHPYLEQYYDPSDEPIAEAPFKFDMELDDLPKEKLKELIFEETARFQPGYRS

Vascular endothelial growth factor receptor 2, sequence (P35968 whole entry): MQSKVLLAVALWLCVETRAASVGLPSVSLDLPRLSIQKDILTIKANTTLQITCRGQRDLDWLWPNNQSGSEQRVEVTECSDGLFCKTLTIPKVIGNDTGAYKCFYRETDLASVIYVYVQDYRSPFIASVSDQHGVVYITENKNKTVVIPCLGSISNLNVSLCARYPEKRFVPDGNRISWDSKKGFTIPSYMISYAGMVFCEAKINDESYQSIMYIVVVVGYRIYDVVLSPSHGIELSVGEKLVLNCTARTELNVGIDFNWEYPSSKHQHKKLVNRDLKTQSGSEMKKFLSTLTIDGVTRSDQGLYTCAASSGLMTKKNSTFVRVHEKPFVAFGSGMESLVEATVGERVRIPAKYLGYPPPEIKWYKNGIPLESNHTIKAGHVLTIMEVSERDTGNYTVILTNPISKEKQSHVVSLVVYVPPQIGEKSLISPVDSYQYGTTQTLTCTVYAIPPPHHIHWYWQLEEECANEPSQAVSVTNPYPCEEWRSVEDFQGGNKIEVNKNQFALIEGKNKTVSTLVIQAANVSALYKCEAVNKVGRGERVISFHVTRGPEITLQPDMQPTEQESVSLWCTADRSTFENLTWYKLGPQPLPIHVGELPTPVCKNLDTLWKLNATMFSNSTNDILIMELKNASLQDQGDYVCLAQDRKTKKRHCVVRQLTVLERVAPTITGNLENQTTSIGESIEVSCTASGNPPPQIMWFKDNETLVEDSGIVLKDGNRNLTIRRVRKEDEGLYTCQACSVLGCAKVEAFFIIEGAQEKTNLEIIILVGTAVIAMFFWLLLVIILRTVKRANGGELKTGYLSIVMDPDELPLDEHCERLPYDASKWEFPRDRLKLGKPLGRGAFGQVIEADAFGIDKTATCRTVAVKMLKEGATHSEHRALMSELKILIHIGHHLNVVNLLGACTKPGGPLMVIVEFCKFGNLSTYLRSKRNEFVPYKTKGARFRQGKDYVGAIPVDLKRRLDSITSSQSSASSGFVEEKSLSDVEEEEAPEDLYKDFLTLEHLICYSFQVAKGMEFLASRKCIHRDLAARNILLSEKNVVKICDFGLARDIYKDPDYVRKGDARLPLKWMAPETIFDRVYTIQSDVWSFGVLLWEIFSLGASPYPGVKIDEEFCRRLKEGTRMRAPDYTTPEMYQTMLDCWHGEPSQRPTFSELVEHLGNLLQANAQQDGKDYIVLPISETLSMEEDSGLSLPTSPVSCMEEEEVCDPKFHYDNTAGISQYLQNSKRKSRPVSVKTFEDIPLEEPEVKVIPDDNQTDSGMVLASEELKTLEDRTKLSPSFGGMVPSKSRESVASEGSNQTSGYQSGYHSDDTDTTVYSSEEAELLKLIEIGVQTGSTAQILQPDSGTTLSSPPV
RAC-alpha serine/threonine-protein kinase, sequence (P31749 whole entry): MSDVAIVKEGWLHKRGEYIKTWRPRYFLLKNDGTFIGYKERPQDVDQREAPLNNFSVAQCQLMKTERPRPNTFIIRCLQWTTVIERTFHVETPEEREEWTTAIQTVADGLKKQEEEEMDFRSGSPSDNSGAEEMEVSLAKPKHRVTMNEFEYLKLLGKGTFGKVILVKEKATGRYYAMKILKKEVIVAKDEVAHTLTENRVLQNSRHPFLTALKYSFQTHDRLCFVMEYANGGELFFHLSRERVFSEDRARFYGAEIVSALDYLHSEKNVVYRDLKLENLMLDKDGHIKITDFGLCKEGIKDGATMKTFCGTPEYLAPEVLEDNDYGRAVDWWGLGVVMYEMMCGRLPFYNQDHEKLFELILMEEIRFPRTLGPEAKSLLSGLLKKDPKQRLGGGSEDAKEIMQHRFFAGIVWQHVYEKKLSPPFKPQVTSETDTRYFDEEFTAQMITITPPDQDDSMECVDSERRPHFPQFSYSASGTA
Protein kinase C delta type, sequence (Q05655 whole entry): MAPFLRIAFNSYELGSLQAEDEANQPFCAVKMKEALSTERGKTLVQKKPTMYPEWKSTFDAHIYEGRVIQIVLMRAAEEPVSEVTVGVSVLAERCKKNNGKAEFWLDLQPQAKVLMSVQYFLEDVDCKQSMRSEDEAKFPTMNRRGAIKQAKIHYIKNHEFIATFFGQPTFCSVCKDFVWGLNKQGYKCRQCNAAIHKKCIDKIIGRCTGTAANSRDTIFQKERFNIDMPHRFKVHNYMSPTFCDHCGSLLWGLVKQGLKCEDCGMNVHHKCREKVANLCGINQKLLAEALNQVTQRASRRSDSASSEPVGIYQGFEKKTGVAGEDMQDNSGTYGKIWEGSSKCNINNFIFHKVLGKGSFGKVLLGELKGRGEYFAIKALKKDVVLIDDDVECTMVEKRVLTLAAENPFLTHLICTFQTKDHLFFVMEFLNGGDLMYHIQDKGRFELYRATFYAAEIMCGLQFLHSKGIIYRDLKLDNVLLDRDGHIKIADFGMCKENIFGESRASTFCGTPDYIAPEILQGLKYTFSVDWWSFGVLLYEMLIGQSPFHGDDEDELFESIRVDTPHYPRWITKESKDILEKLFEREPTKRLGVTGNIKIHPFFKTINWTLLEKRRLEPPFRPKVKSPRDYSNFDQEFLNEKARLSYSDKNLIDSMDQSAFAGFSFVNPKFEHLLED

COc1ccc(N2Cc3cnc(Nc4ccc(F)cc4)nc3N(C3CC[C@@H](O)C3)C2=O)cc1 (single isomer, unassigned)
Vd [1]: 3.7 L/kg | half-life [2]: 4.3 h | IC50 [3]: 0.035 µM | IC50 [4]: > 125 µM | inhibition in vivo at 100 mg/kg [5]: 87% | clearance [6]: 13.8 mL/min/kg | AUC [7]: 285000 ng·h/mL | inhibition in vivo at 50 mg/kg [8]: 78% | Cmax [9]: 82600 ng/mL | clearance [10]: 32.5 mL/min/kg | half-life [11]: 1.7 h | Vd [12]: 1.9 L/kg | inhibition in vivo at 200 mg/kg [13]: 91% | IC50 [14]: 0.149 µM | inhibition in vivo at 50 mg/kg [15]: 67% | IC50 [16]: > 125 µM | IC50 [17]: 0.05 µM | IC50 [18]: > 125 µM | IC50 [19]: > 125 µM | half-life [20]: 7.8 h | inhibition in vivo at 200 mg/kg [21]: 95% | IC50 [22]: 3 µM | half-life [23]: 1.9 h | AUC [24]: 12100 ng·h/mL | IC50 [25]: 0.083 µM | Cmax [26]: 3160 ng/mL | AUC [27]: 2770 ng·h/mL | half-life [28]: 5 h | IC50 [29]: 9.01 µM | Cmax [30]: 10300 ng/mL | AUC [31]: 40900 ng·h/mL | half-life [32]: 2 h | Cmax [33]: 29100 ng/mL | IC50 [34]: 2.5 µM | IC50 [35]: 1.25 µM | IC50 [36]: > 125 µM | AUC [37]: 260000 ng·h/mL | AUC [38]: 96500 ng·h/mL | IC50 [39]: 12.6 µM
